In ChEMBL document CHEMBL3272139, “2,5-Bis(3,4-dimethoxybenzyl)cyclopentylamine, a peripheral dopamine blocking agent” (J Med Chem, 1978):
Activity calls are given as the source filed them.

What was measured:
Canis familiaris [1] = species: Canis familiaris; assay: Cardiovascular activity in pentobarbital-anesthesized, morphine-premedicated, atropinized, right femoral artery and vein-cannulated mongrel dog assessed as decrease in diastolic pressure; type: ADME, organism-based, Canis lupus familiaris; conditions: in vivo
In short: (§1)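 Mongrel dogs atropinized (1 mg/kg) and checked for autonomic responsiveness with norepinephrine and N-isopropylnorepinephrine (0.1–0.2 µg/kg each). Drugs were given iv via an indwelling venous catheter in 2 mL 0.9% saline. Blood pressure and heart rate were recorded via an arterial catheter. Threshold dose was read from a linear plot of % fall in mean pressure against log dose.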

Mus musculus [2] = assay: Potentiation of apomorphine-induced sterotypic climbing in Swiss-Webster mouse at 42.5 to 59.4 umol/kg, ip administered 30 mins prior to apomorphine-challenge measured after 5 mins; type: functional, organism-based; conditions: 47.5 to 59.4 umol/kg, in the assay text read “47.5 to 59.4 umol/kg” for “42.5 to 59.4 umol/kg”
In short: (§2)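 Male Swiss–Webster mice (20–30 g) were dosed ip in 0.9% saline. Thirty minutes later they received apomorphine HCl, 1 mg/kg sc. Each mouse was placed in a wire-mesh cage and scored for vertical climbing after about 5 min of exploration, with two scores per animal averaged. Groups had 10 mice, compared with saline controls by two-tailed Student's t test.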

Canis familiaris [3] = assay: Inhibition of norepinephrine-induced chronotropic effects in pentobarbital-anesthesized, morphine-premedicated, atropinized, right femoral artery and vein-cannulated mongrel dog up to 71 umol/kg; type: functional, organism-based; conditions: Canis lupus familiaris
Canis familiaris [4] = species: Canis familiaris; assay: Cardiovascular activity in pentobarbital-anesthesized, morphine-premedicated, atropinized, right femoral artery and vein-cannulated mongrel dog assessed as threshold dose required for decrease in mean blood pressure; type: ADME, organism-based, Canis lupus familiaris; conditions: in vivo; in short: as §1
Canis familiaris [5] = assay: Reduction in dopamine-induced depressor response in pentobarbital-anesthesized, morphine-premedicated, atropinized, right femoral artery and vein-cannulated mongrel dog at 12 to 17 umol/kg in presence of alpha-adrenergic blocker phenoxybenzamine; type: functional, organism-based; conditions: Canis lupus familiaris
In short: (§3)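 Atropinized mongrel dogs pretreated with phenoxybenzamine, 5 mg/kg, to remove the dopamine pressor action. Depressor response was evoked with dopamine, 3 µg/kg iv. Test drug was given iv in 2 mL saline. ED50 was taken from a linear plot of log dose vs % antagonism of the dopamine depressor effect.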

Canis familiaris [6] = assay: Inhibition of norepinephrine-induced blood pressure effects in pentobarbital-anesthesized, morphine-premedicated, atropinized, right femoral artery and vein-cannulated mongrel dog up to 71 umol/kg; type: functional, organism-based; conditions: Canis lupus familiaris
Canis familiaris [7] = assay: Cardiovascular activity in pentobarbital-anesthesized, morphine-premedicated, atropinized, right femoral artery and vein-cannulated mongrel dog assessed as decrease in mean blood pressure at 2.4 umol/kg relative to control; type: ADME, organism-based, Canis lupus familiaris; design: scale not given: the % may be the effect or the level left; conditions: in vivo; in short: as §1
Canis familiaris [8] = assay: Inhibition of N-isopropylnorepinephrine-induced blood pressure effects in pentobarbital-anesthesized, morphine-premedicated, atropinized, right femoral artery and vein-cannulated mongrel dog up to 71 umol/kg; type: functional, organism-based; conditions: Canis lupus familiaris
Canis familiaris [9] = species: Canis familiaris; assay: Reduction in dopamine-induced depressor response in pentobarbital-anesthesized, morphine-premedicated, atropinized, right femoral artery and vein-cannulated mongrel dog assessed as threshold dose required for reduction; type: functional, Canis lupus familiaris
Canis familiaris [10] = species: Canis familiaris; assay: Cardiovascular activity in pentobarbital-anesthesized, morphine-premedicated, atropinized, right femoral artery and vein-cannulated mongrel dog assessed as vasodepression; type: ADME, organism-based, Canis lupus familiaris; conditions: in vivo; in short: as §1
Canis familiaris [11] = assay: Cardiovascular activity in pentobarbital-anesthesized, morphine-premedicated, atropinized, right femoral artery and vein-cannulated mongrel dog at 95 to 120 umol/kg in presence of propranolol; type: ADME, organism-based, Canis lupus familiaris; conditions: in vivo
Canis familiaris [12] = assay: Cardiovascular activity in pentobarbital-anesthesized, morphine-premedicated, atropinized, right femoral artery and vein-cannulated mongrel dog assessed as time required for decrease in mean blood pressure at 2.4 umol/kg; type: ADME, organism-based, Canis lupus familiaris; conditions: in vivo; in short: as §1
Canis familiaris [13] = species: Canis familiaris; assay: Reduction in dopamine-induced depressor response in pentobarbital-anesthesized, morphine-premedicated, atropinized, right femoral artery and vein-cannulated mongrel dog; type: functional, organism-based; conditions: Canis lupus familiaris; in short: as §3
Canis familiaris [14] = species: Canis familiaris; assay: Cardiovascular activity in pentobarbital-anesthesized, morphine-premedicated, atropinized, right femoral artery and vein-cannulated mongrel dog assessed as decrease in systolic pressure; type: ADME, organism-based, Canis lupus familiaris; conditions: in vivo; in short: as §1
Canis familiaris [15] = assay: Inhibition of N-isopropylnorepinephrine-induced inotropic effects in pentobarbital-anesthesized, morphine-premedicated, atropinized, right femoral artery and vein-cannulated mongrel dog up to 71 umol/kg; type: functional, organism-based; conditions: Canis lupus familiaris
Canis familiaris [16] = assay: Reduction in dopamine-induced depressor response in pentobarbital-anesthesized, morphine-premedicated, atropinized, right femoral artery and vein-cannulated mongrel dog assessed as half life of drug action at 6 ug/kg; type: functional, organism-based; conditions: Canis lupus familiaris
In short: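 Single atropinized dog given 6 µg/kg test drug iv. Residual blockade was measured every 5 min against a 5 µg/kg dopamine challenge. Half-life came from a linear plot of log residual blockade vs time.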

Canis familiaris [17] = assay: Cardiovascular activity in pentobarbital-anesthesized, morphine-premedicated, atropinized, right femoral artery and vein-cannulated mongrel dog at 95 to 120 umol/kg in presence of haloperidol; type: ADME, organism-based, Canis lupus familiaris; conditions: in vivo
Canis familiaris [18] = assay: Cardiovascular activity in pentobarbital-anesthesized, morphine-premedicated, atropinized, right femoral artery and vein-cannulated mongrel dog at 95 to 120 umol/kg; type: ADME, organism-based, Canis lupus familiaris; conditions: in vivo
Canis familiaris [19] = assay: Inhibition of N-isopropylnorepinephrine-induced chronotropic effects in pentobarbital-anesthesized, morphine-premedicated, atropinized, right femoral artery and vein-cannulated mongrel dog up to 71 umol/kg; type: functional, organism-based; conditions: Canis lupus familiaris
Canis familiaris [20] = assay: Cardiovascular activity in pentobarbital-anesthesized, morphine-premedicated, atropinized, right femoral artery and vein-cannulated mongrel dog at 95 to 120 umol/kg in presence of metoclopramide; type: ADME, organism-based, Canis lupus familiaris; conditions: in vivo
Canis familiaris [21] = species: Canis familiaris; assay: Reduction in dopamine-induced depressor response in pentobarbital-anesthesized, morphine-premedicated, atropinized, right femoral artery and vein-cannulated mongrel dog in presence of alpha-adrenergic blocker phenoxybenzamine; type: functional; conditions: Canis lupus familiaris; in short: as §3
Canis familiaris [22] = assay: Inhibition of norepinephrine-induced inotropic effects in pentobarbital-anesthesized, morphine-premedicated, atropinized, right femoral artery and vein-cannulated mongrel dog up to 71 umol/kg; type: functional, organism-based; conditions: Canis lupus familiaris
Mus musculus [23] = assay: Potentiation of apomorphine-induced sterotypic climbing in ip dosed Swiss-Webster mouse administered for 7 days; type: functional
Mus musculus [24] = assay: Reduction in apomorphine-induced sterotypic climbing in Swiss-Webster mouse at 0.1 mg/kg, ip administered 30 mins prior to apomorphine-challenge measured after 5 mins; type: functional, organism-based; design: dose 0.1 mg/kg; in short: as §2

COc1ccc(CC2CCC(Cc3ccc(OC)c(OC)c3)C2N)cc1OC.Cl (centres undefined)
Activity (Canis familiaris [1]): Dose-dependent effect
Activity (Mus musculus [2]): Active
inhibition (Canis familiaris [3]): inactive
Activity (Canis familiaris [4]): 1.2 µmol/kg
Activity (Canis familiaris [5]): Active
inhibition (Canis familiaris [6]): inactive
Activity (Canis familiaris [7]): 10%
inhibition (Canis familiaris [8]): inactive
Activity (Canis familiaris [9]): 0.7 µmol/kg
Activity (Canis familiaris [10]): Toxic
Activity (Canis familiaris [11]): Toxic
Time (Canis familiaris [12]): < 1 min
Activity (Canis familiaris [13]): Dose-dependent effect
Activity (Canis familiaris [14]): Dose-dependent effect
inhibition (Canis familiaris [15]): inactive
T1/2 (Canis familiaris [16]): 18 min
Activity (Canis familiaris [17]): Toxic
Activity (Canis familiaris [18]): Toxic
inhibition (Canis familiaris [19]): inactive
Activity (Canis familiaris [20]): Toxic
ED50 (Canis familiaris [21]): 4 µmol/kg
inhibition (Canis familiaris [22]): inactive
Activity (Mus musculus [23]): 5.94 µmol/kg

O=C(CCCN1CCC(O)(c2ccc(Cl)cc2)CC1)c1ccc(F)cc1
Activity (Mus musculus [24]): Active
